Assay results taken from ChEMBL document CHEMBL3112521, “Design, synthesis and biological evaluation of (E)-2-(2-arylhydrazinyl)quinoxalines, a promising and potent new class of anticancer agents” (Bioorg Med Chem Lett, 2014).
pIC50: −log10 of the molar value.

Assays:
[1] = tested on: SF-295; assay: Cytotoxicity against human SF295 cells assessed as growth inhibition at 5 ug/ml by MTT assay; assay type: functional; settings: read-out: GI
Method in brief: (§1)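 Single-concentration MTT screen at 5 µg/mL across SF-295 (glioblastoma), OVCAR-8 (ovary) and HCT-116 (colon) cells. Read-out is percent growth inhibition, reported with sd.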

[2] = tested on: OVCAR-8; assay: Cytotoxicity against human OVCAR8 cells assessed as growth inhibition at 5 ug/ml by MTT assay; assay type: functional; settings: read-out: GI; method in brief: as §1
[3] = tested on: HCT-116; assay: Cytotoxicity against human HCT116 cells assessed as growth inhibition at 5 ug/ml by MTT assay; assay type: functional; settings: read-out: GI; method in brief: as §1
[4] = tested on: HCT-116; assay: Cytotoxicity against human HCT116 cells assessed as growth inhibition by MTT assay; assay type: functional, cell-based
Method in brief: (§2)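 Dose-response on HCT-116, OVCAR-8, HL-60 (leukemia) and SF-295 cells, with doxorubicin as positive control. IC50 is taken as the concentration inducing 50% inhibition of cell growth. Data come from three independent experiments, each run in triplicate.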

[5] = tested on: HL-60; assay: Cytotoxicity against human HL60 cells assessed as growth inhibition by MTT assay; assay type: functional, cell-based; method in brief: as §2
[6] = tested on: SF-295; assay: Cytotoxicity against human SF295 cells assessed as growth inhibition by MTT assay; assay type: functional, cell-based; method in brief: as §2
[7] = tested on: OVCAR-8; assay: Cytotoxicity against human OVCAR8 cells assessed as growth inhibition by MTT assay; assay type: functional, cell-based; method in brief: as §2

Row | Compound | inhibition of growth at 5 µg/mL [1] [%] | inhibition of growth at 5 µg/mL [2] [%] | inhibition of growth at 5 µg/mL [3] [%] | pIC50 [4] | pIC50 [5] | pIC50 [6] | pIC50 [7]
1 | Oc1ccc(/C=N/Nc2cnc3ccccc3n2)cc1O | 47.6 | 46.3 | 69.4 | – | – | – | –
2 | Cc1ccc(/C=N/Nc2cnc3ccccc3n2)cc1 | 18.1 | 29 | 19.6 | – | – | – | –
3 | O=[N+]([O-])c1ccc(/C=N/Nc2cnc3ccccc3n2)cc1 | 27 | 40.6 | 18.6 | – | – | – | –
4 | Cc1ccccc1/C=N/Nc1cnc2ccccc2n1 | 46.4 | 17.8 | 28.7 | – | – | – | –
5 | Cc1ccc(/C=N/Nc2cnc3ccccc3n2)c(O)c1 | 59.9 | 31.5 | 17.4 | – | – | – | –
6 | COc1ccc(/C=N/Nc2cnc3ccccc3n2)cc1OC | 16.5 | 17.6 | 22.3 | – | – | – | –
7 | Clc1ccc(/C=N/Nc2cnc3ccccc3n2)cc1 | 44.5 | 41.7 | 10.2 | – | – | – | –
8 | N#Cc1ccc(/C=N/Nc2cnc3ccccc3n2)cc1 | 16 | 50.9 | 31.6 | – | – | – | –
9 | Cc1ccc(O)c(/C=N/Nc2cnc3ccccc3n2)c1 | 38.4 | 25.4 | 13.7 | – | – | – | –
10 | Clc1cccc(Cl)c1/C=N/Nc1cnc2ccccc2n1 | 52 | 53.5 | 71.2 | – | – | – | –
11 | Brc1ccccc1/C=N/Nc1cnc2ccccc2n1 | 35.2 | 18 | 23.6 | – | – | – | –
12 | COc1ccc(OC)c(/C=N/Nc2cnc3ccccc3n2)c1 | 44.6 | 18.5 | 0 | – | – | – | –
13 | Oc1cccc(/C=N/Nc2cnc3ccccc3n2)c1O | 81.2 | 97.9 | 84 | 5.75 | 6.50 | 5.90 | 5.97
14 | COc1ccc(/C=N/Nc2cnc3ccccc3n2)cc1 | 0.52 | 14.4 | -43.6 | – | – | – | –
15 | Oc1cccc(/C=N/Nc2cnc3ccccc3n2)c1 | 27.5 | 51.5 | 29.6 | – | – | – | –
16 | COc1cccc2c1C(=O)c1c(O)c3c(c(O)c1C2=O)C[C@@](O)(C(=O)CO)C[C@@H]3O[C@H]1C[C@H](N)[C@H](O)[C@H](C)O1 [DOXORUBICIN] | – | – | – | 6.64 | – | – | 6.31
17 | Cc1cccc(/C=N/Nc2cnc3ccccc3n2)c1 | 39.8 | 39.9 | 33.4 | – | – | – | –
18 | COc1cccc(/C=N/Nc2cnc3ccccc3n2)c1 | 35.8 | 41.6 | 14.5 | – | – | – | –
19 | Oc1ccc(/C=N/Nc2cnc3ccccc3n2)cc1Cl | 46.6 | 28.8 | 16.2 | – | – | – | –
20 | Clc1cccc(/C=N/Nc2cnc3ccccc3n2)c1Cl | 84.3 | 100 | 97.5 | 5.15 | 4.97 | 5.21 | 5.21
21 | O=[N+]([O-])c1cc(/C=N/Nc2cnc3ccccc3n2)ccc1Cl | 36.8 | 9 | 20.6 | – | – | – | –
22 | CCOc1ccc(/C=N/Nc2cnc3ccccc3n2)cc1 | 12.3 | 50.3 | 17.6 | – | – | – | –
23 | COc1ccccc1/C=N/Nc1cnc2ccccc2n1 | 21.8 | 21 | 4.45 | – | – | – | –
24 | COc1ccc(/C=N/Nc2cnc3ccccc3n2)c(O)c1 | 66.4 | 80.9 | 83.1 | 4.85 | 5.38 | 4.80 | 5.12

Row | Compound | inhibition of growth at 5 µg/mL [1] [%] | inhibition of growth at 5 µg/mL [2] [%] | inhibition of growth at 5 µg/mL [3] [%] | pIC50 [4] | pIC50 [5] | pIC50 [6] | pIC50 [7]
25 | COc1ccc(/C=N/Nc2cnc3ccccc3n2)c(OC)c1 | 46.9 | 7.19 | 12.8 | – | – | – | –
26 | CCOc1cccc(/C=N/Nc2cnc3ccccc3n2)c1 | 7.19 | 41.2 | 1.29 | – | – | – | –
27 | O=[N+]([O-])c1cccc(/C=N/Nc2cnc3ccccc3n2)c1 | 23.4 | 16.9 | 21 | – | – | – | –
28 | N#Cc1cccc(/C=N/Nc2cnc3ccccc3n2)c1 | 44.5 | 11.5 | 30.7 | – | – | – | –
29 | COc1cc(/C=N/Nc2cnc3ccccc3n2)cc(OC)c1OC | 60.1 | 38.8 | 20.7 | – | – | – | –
30 | Clc1cccc(/C=N/Nc2cnc3ccccc3n2)c1 | 33.2 | 0 | 0 | – | – | – | –
31 | COc1cccc(OC)c1/C=N/Nc1cnc2ccccc2n1 | 44.7 | 25.1 | 19.4 | – | – | – | –
32 | Fc1cccc(/C=N/Nc2cnc3ccccc3n2)c1 | 8.36 | 5.59 | 10.8 | – | – | – | –
33 | Oc1ccc(/C=N/Nc2cnc3ccccc3n2)c(O)c1 | 85.3 | 84.2 | 85.1 | – | – | – | –
34 | Clc1ccc(/C=N/Nc2cnc3ccccc3n2)c(Cl)c1 | 28.5 | 4.9 | 16.5 | – | – | – | –
35 | Fc1ccccc1/C=N/Nc1cnc2ccccc2n1 | 12.8 | 0 | 7.01 | – | – | – | –
36 | C(=N\Nc1cnc2ccccc2n1)/c1ccccc1 | 3.37 | 34.5 | 18.4 | – | – | – | –
37 | Clc1ccc(/C=N/Nc2cnc3ccccc3n2)cc1Cl | 37.8 | 0 | 0.5 | – | – | – | –
38 | Oc1ccc(/C=N/Nc2cnc3ccccc3n2)cc1 | 39.4 | 67.3 | 20.2 | – | – | – | –
39 | Brc1cccc(/C=N/Nc2cnc3ccccc3n2)c1 | 14.2 | 0 | 0 | – | – | – | –
40 | Clc1ccccc1/C=N/Nc1cnc2ccccc2n1 | 31.9 | 9.09 | 12.1 | – | – | – | –
41 | O=[N+]([O-])c1ccc(O)c(/C=N/Nc2cnc3ccccc3n2)c1 | 78.5 | 95.6 | 92.1 | 5.36 | 5.76 | 5.68 | 5.55
42 | COc1ccc(/C=N/Nc2cnc3ccccc3n2)c(Cl)c1O | 32.4 | 13.8 | 24.5 | – | – | – | –
43 | Oc1ccccc1/C=N/Nc1cnc2ccccc2n1 | 61.5 | 95.4 | 77 | 5.31 | 6.09 | 5.64 | 5.46
44 | Oc1ccc(O)c(/C=N/Nc2cnc3ccccc3n2)c1 | 50.7 | 60.5 | 89.2 | – | – | – | –
45 | O=[N+]([O-])c1ccccc1/C=N/Nc1cnc2ccccc2n1 | 21.9 | 21.8 | 23 | – | – | – | –
46 | Brc1ccc(/C=N/Nc2cnc3ccccc3n2)cc1 | 33.5 | 18.2 | 23.2 | – | – | – | –
47 | Oc1cc(/C=N/Nc2cnc3ccccc3n2)cc(O)c1O | 37.8 | 12.8 | 14.9 | – | – | – | –
48 | COc1cccc(/C=N/Nc2cnc3ccccc3n2)c1OC | 22.2 | 0 | 0 | – | – | – | –
